Results: ChEMBL document CHEMBL1152757, “Stereoselective synthesis and biological evaluation of syn-1-amino-3-[18F]fluorocyclobutyl-1-carboxylic acid as a potential positron emission tomography brain tumor imaging agent” (Bioorg Med Chem, 2009)

What was measured:
Assay type in all cases: ADME, cell-based
Conditions in all cases: 0.5 h
[1] = tested on: 9L; test: Drug uptake in rat 9L cells assessed as intracellular accumulation after 30 mins measured per 5 x 10^5 cells by gamma-counter
How it was run: (§1)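 9L cells were grown in DMEM with 10% FCS and penicillin/streptomycin, then trypsinized and washed twice in HBSS. About 5 × 10^5 cells received 5 µCi tracer in amino acid-free HBSS for 30 min at 37 °C, without or with 10 mM BCH (L-type inhibitor). Cells were centrifuged and rinsed twice with ice-cold HBSS, then gamma-counted with decay correction. Uptake expressed as % of standard per 5 × 10^5 cells. Triplicates, 1-way ANOVA.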

[2] = tested on: 9L; test: Drug uptake in rat 9L cells assessed as intracellular accumulation after 30 mins measured per 5 x 10^5 cells by gamma-counter in presence of 2-aminobicyclo[2.2.1]-heptane-2-carboxylic acid; how it was run: as §1
[3] = tested on: 9L; test: Drug uptake in rat 9L cells assessed as intracellular accumulation after 30 mins measured per 5 x 10^5 cells by gamma-counter in presence of alanine-cysteine-serine
How it was run: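 9L rat gliosarcoma cells were grown in DMEM with 10% fetal calf serum and penicillin/streptomycin at 37 °C under 5% CO2, trypsinized and washed in HBSS. About 5 × 10^5 cells were incubated with 5 µCi tracer in amino-acid-free HBSS with 10 mM ACS (equimolar Ala/Cys/Ser) for 30 min at 37 °C, run in triplicate. Cells were centrifuged and rinsed twice with ice-cold HBSS, then gamma counted with decay correction. Results are % of standard per 5 × 10^5 cells.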

Question: Which results are given for `N[C@]1(C(=O)O)C[C@@H]([18F])C1` [FLUCICLOVINE F18]?
Answer: Drug uptake [1]: 12.3 %ID; Drug uptake [2]: 2.9 %ID; Drug uptake [3]: 0.18 %ID
